Reference: ChEMBL document CHEMBL4339197, “Discovery of Imidazo[1,2-a]pyrazines and Pyrazolo[1,5-c]pyrimidines as TARP γ-8 Selective AMPAR Negative Modulators” (ACS Med Chem Lett, 2019)
Values after ≈ are worked out from the molar mass of the structure shown. Active and inactive are the calls of the source. No cut-off for these calls is given here.

How the values were obtained:
[1] = target: GRIA1/CACNG8 (Homo sapiens); assay: Negative allosteric modulation of recombinant human GluA1 flop isoform/TARPgamma8 expressed in HEK293 cells assessed as inhibition of glutamate-induced calcium flux at 100 uM by calcium 5/6 dye based FLIPR assay
Cytochrome P450 2C9 = Cytochrome P450 2C9 (Homo sapiens, UniProt P11712); assay: Inhibition of CYP2C9 in human liver microsomes using diclofenac as substrate measured after 15 mins in presence of NADPH by LC-MS/MS analysis; format: ADME
Mus musculus [2] = assay: Ex vivo receptor occupancy at TARPgamma8 in mouse assessed as reduction in [3H]JNJ-56022486 receptor labeling at 10 mg/kg, po measured after 1 hr by autoradiography; format: functional
Outline: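 Mice given a single 10 mg/kg p.o. dose and sampled over time (n = 3 per time point, ±SEM). GluA/γ-8 receptor occupancy in hippocampus measured by ex vivo autoradiography with [3H]JNJ-56022486 radiotracer. Plasma and brain exposures also measured.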

Mus musculus [3] = assay: Ex vivo receptor occupancy at TARPgamma8 in po dosed mouse assessed as reduction in [3H]JNJ-56022486 receptor labeling by autoradiography; format: functional
Outline: (§1)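 Occupancy measured by ex vivo autoradiography with [3H]JNJ-56022486. ED50 from a Hill fit of occupancy versus dose. Brain and plasma EC50 from fitting occupancy against exposure.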

Mus musculus [4] = assay: Ex vivo receptor occupancy at TARPgamma8 in po dosed mouse assessed as plasma concentration causing 50% reduction in [3H]JNJ-56022486 receptor labeling by autoradiography; format: functional, organism-based
Outline: as §1

Mus musculus [5] = assay: Anticonvulsant activity in albino CF1 mouse model of 60-Hz corneal stimulation induced kindling model assessed as decrease in seizure score at 5 mg/kg/day measured 1 hr post last dose; format: functional, organism-based
Outline: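 Mouse corneal kindling model; once-daily oral dosing at 5 mg/kg/day for 5 days, seizure challenge 1 h after dosing. Rotarod test given immediately before challenge. Read-out is the fraction of animals protected (Racine score 3 or lower). N = 12-14 animals per cohort.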

Mus musculus [6] = assay: Anticonvulsant activity in po dosed albino CF1 mouse model of 60-Hz corneal stimulation induced kindling model assessed as decrease of seizure score treated for 1 hr prior to 60-Hz corneal stimulation and measured after 1 hr
GRIA1/CACNG8 = GRIA1/CACNG8 (Homo sapiens, UniProt P42261+Q8WXS5); assay: Negative allosteric modulation of recombinant human GluA1 flop isoform/TARPgamma8 expressed in HEK293 cells assessed as inhibition of glutamate-induced calcium flux by calcium 5/6 dye based FLIPR assay; format: cell-based
Outline: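 FLIPR assay of glutamate-induced Ca2+ flux in HEK-293 cells expressing a human GluA1o-γ-8 fusion construct. At least three assays each run in triplicate; mean pIC50 with standard deviation.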

GRIA1/CACNG2 [7] = target: T1, GRIA1/CACNG2 (Homo sapiens, UniProt P42261+Q9Y698); assay: Negative allosteric modulation of recombinant human GluA1 flop isoform/TARPgamma2 expressed in HEK293 cells assessed as inhibition of glutamate-induced calcium flux by calcium 5/6 dye based FLIPR assay; format: cell-based
Outline: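 FLIPR Ca2+ flux assay in HEK-293 cells transiently expressing human GluA1o co-transfected with γ-2; glutamate-induced response; reported as pIC50.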

GRIA1/CACNG2 [8] = target: T1, GRIA1/CACNG2; assay: Negative allosteric modulation of recombinant human GluA1 flop isoform/TARPgamma2 expressed in HEK293 cells assessed as inhibition of glutamate-induced calcium flux at 100 uM by calcium 5/6 dye based FLIPR assay; format: cell-based; conditions: hek293, 100 µM
Outline: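 Counterscreen of FLIPR Ca2+ flux in HEK-293 cells co-transfected with human GluA1o and γ-2, tested up to 100 µM.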

[9] = target: T2, Voltage-dependent calcium channel gamma-8 subunit (Rattus norvegicus) (UniProt Q8VHW5); assay: Negative allosteric modulation of TARPgamma8 in rat hippocampal neurons assessed as inhibition of glutamate-induced current at 10 uM at -60 mV holding potential by patch-clamp electrophysiology method
T2 sequence (whole entry): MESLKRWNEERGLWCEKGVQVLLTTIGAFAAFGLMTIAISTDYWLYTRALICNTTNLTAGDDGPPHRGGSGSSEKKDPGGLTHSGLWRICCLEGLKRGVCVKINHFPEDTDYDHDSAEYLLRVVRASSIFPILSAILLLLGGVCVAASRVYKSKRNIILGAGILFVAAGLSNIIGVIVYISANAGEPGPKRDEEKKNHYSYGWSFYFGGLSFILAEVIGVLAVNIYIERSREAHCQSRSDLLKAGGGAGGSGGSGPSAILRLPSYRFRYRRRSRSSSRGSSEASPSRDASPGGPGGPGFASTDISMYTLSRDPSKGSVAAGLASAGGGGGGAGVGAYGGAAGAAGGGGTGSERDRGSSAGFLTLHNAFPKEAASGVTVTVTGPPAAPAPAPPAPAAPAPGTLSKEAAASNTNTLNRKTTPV

[10] = target: T3, Voltage-dependent calcium channel gamma-2 subunit (Rattus norvegicus, UniProt Q71RJ2); assay: Negative allosteric modulation of TARPgamma2 in rat cerebellar purkinje neurons assessed as inhibition of glutamate-induced current at 10 uM at -60 mV holding potential measured at 5 secs interval for 50 to 60 secs by patch-clamp electrophysiology method
T3 sequence (Q71RJ2 whole entry): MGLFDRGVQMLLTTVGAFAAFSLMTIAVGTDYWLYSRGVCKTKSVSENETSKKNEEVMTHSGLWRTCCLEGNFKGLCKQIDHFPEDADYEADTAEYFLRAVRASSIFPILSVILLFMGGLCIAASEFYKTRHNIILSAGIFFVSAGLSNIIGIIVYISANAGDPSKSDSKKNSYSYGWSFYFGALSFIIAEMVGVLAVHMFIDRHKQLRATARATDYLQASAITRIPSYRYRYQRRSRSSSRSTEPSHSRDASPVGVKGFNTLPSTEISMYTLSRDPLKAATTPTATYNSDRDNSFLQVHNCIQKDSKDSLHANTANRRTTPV

[11] = target: T2, Voltage-dependent calcium channel gamma-8 subunit (Rattus norvegicus); assay: Negative allosteric modulation of TARPgamma8 in rat hippocampal neurons assessed as inhibition of glutamate-induced current at 10 uM at -60 mV holding potential measured at 5 secs interval for 50 to 60 secs by patch-clamp electrophysiology method relative to control
[12] = Extraction ratio in human liver microsomes at 1 uM measured after 60 mins by LC-MS/MS analysis; format: ADME, Microsome; conditions: read-out: ERH
Outline: (§2)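 Metabolic stability in human and rat liver microsomes at 1 µM compound; reported as extraction ratio.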

[13] = Extraction ratio in rat liver microsomes at 1 uM measured after 60 mins by LC-MS/MS analysis; format: ADME, Microsome; conditions: read-out: ERH
Outline: as §2

[14] = Efflux ratio of apparent permeability across basolateral to apical side over apical to basolateral side in MDCK-MDR1 cells at 5 uM measured after 60 mins by LC-MS/MS analysis; format: ADME, cell-based, Canis lupus familiaris; conditions: dog
Outline: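 Bidirectional permeability; efflux reported as the ratio of B-to-A over A-to-B apparent permeability.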

[15] = Apparent permeability across apical to basolateral side in MDCK-MDR1 cells at 5 uM measured after 60 mins by LC-MS/MS analysis; format: ADME, cell-based, Canis lupus familiaris; conditions: dog

T1 sequence (P42261 whole entry, canonical isoform): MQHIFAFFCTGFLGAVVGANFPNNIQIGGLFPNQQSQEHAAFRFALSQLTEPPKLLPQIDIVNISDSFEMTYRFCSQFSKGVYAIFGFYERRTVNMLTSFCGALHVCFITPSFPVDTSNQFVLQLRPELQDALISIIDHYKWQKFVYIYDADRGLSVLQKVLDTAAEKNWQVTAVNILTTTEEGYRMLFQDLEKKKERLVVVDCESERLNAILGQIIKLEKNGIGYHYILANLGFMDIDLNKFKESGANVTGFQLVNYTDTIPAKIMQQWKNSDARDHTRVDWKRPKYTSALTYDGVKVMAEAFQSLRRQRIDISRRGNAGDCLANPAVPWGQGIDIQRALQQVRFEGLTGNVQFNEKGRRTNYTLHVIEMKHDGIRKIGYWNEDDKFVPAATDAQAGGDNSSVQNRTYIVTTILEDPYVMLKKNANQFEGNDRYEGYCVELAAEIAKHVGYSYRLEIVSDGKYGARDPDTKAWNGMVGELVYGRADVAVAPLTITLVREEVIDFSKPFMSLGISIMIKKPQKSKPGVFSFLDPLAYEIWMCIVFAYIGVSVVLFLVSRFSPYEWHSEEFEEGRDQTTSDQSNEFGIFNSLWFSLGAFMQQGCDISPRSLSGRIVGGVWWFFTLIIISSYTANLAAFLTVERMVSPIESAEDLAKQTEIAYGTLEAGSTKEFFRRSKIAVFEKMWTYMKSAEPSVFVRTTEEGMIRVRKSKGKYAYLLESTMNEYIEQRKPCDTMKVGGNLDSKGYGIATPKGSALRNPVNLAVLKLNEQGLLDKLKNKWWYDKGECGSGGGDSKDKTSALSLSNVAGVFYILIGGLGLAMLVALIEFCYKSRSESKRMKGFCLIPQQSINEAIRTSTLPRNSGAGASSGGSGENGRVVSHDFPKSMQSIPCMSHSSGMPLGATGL
T1 sequence (Q9Y698 whole entry, canonical isoform): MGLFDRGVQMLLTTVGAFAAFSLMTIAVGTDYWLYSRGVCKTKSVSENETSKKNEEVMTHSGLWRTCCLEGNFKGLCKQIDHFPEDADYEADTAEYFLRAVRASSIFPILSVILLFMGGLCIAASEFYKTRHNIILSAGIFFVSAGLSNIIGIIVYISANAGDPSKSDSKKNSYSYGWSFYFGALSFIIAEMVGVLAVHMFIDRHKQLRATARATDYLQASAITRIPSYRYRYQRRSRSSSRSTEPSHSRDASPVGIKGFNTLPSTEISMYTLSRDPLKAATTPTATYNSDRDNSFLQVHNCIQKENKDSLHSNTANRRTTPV
GRIA1/CACNG8, sequence (P42261 whole entry, the tested form may be a part, canonical isoform): as the sequence (P42261 whole entry, canonical isoform) above
GRIA1/CACNG8, sequence (Q8WXS5 whole entry, the tested form may be a part, canonical isoform): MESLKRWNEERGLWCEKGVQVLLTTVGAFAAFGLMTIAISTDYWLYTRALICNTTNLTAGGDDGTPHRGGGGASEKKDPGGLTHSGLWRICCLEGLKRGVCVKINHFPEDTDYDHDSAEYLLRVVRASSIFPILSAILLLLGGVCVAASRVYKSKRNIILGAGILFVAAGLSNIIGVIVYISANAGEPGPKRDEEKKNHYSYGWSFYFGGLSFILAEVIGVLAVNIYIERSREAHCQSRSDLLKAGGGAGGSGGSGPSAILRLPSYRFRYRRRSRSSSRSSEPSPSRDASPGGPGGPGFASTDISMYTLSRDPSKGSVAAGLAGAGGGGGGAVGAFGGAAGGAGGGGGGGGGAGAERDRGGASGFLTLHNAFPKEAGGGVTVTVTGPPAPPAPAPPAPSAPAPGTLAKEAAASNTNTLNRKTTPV
Cytochrome P450 2C9, sequence (P11712 whole entry): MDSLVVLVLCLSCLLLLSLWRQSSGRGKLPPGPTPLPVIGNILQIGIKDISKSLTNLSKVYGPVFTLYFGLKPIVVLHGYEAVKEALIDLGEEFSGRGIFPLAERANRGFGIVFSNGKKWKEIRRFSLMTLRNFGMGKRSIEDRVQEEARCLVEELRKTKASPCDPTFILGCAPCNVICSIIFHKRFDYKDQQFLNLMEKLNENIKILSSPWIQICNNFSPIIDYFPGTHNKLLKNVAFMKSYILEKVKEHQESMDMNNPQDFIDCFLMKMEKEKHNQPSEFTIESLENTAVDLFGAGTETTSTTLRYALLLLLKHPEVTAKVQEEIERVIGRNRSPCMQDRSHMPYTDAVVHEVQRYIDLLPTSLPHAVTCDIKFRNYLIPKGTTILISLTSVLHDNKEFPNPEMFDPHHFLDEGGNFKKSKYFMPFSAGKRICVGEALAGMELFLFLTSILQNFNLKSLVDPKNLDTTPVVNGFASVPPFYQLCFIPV

CC(=O)Nc1ccc(-c2c(-c3ccc(F)cc3)nc3c(N4CCOCC4)nccn23)cc1
IC50 ([1]; read-out: pIC50 (converted)): > 10000 nM

Fc1ccc(-c2nc3c(N4CCOCC4)nccn3c2-c2ccc3[nH]ncc3c2)cc1
IC50 (Cytochrome P450 2C9): 500 nM | IC50 ([1]; read-out: pIC50 (converted)): 0.631 nM

O=C1CN(c2nccc3c(-c4ccc5c(c4)CC(=O)N5)c(-c4ccc(F)cc4)nn23)CCN1
IC50 ([1]; read-out: pIC50 (converted)): 5.01 nM

CC(=O)N1CCN(c2nccn3c(-c4ccc5c(c4)CC(=O)N5)c(-c4ccc(F)cc4)nc23)CC1
IC50 ([1]; read-out: pIC50 (converted)): 0.398 nM

O=C1Cc2cc(-c3c(-c4ccc(F)cc4)nc4c(N5CCC(F)CC5)nccn34)ccc2N1
IC50 ([1]; read-out: IC50): 0.1 nM

O=C1Cc2cc(-c3c(-c4ccc(F)cc4)nn4c(N5CCOCC5)nccc34)ccc2N1
IC50 ([1]; read-out: pIC50 (converted)): 0.501 nM

O=C1Cc2cc(-c3c(-c4ccc(F)cc4)nn4c(N5CCC(O)CC5)nccc34)ccc2N1
Occ (Mus musculus [2]): > 90% | ED50 (Mus musculus [3]): 2.9 mg/kg | EC50 (Mus musculus [4]): 0.362 µg/mL (≈ 0.816 µM) | Activity (Mus musculus [5]): Active | ED50 (Mus musculus [6]): 1.3 mg/kg

COc1ccc(-c2c(-c3ccc(F)cc3)nc3c(N4CCOCC4)nccn23)cc1
IC50 ([1]; read-out: pIC50 (converted)): 501 nM

Oc1ccc(-c2c(-c3ccc(Cl)cc3)nc3c(N4CCOCC4)nccn23)cc1
IC50 ([1]; read-out: pIC50 (converted)): 10 nM

COCCn1cc(-c2c(-c3ccc(Cl)cc3)nc3c(N4CCOCC4)nccn23)cn1
IC50 (GRIA1/CACNG8): 126 nM | IC50 (GRIA1/CACNG2 [7]): > 10000 nM | inhibition (INH) (GRIA1/CACNG2 [8]): Not Active | inhibition [9]: Dose-dependent effect | inhibition (INH) [10]: Not Active | inhibition [11]: 50%

CC(=O)N1CCN(c2nccc3c(-c4ccc5c(c4)CC(=O)N5)c(-c4ccc(F)cc4)nn23)CC1
hepatic extraction ratio at 1 h, 1 µM [12]: 0.6 | hepatic extraction ratio at 1 h, 1 µM [13]: 0.5 | efflux ratio at 1 h, 5 µM [14]: 34 | Papp A→B at 1 h, 5 µM [15]: 2.1 ×10⁻⁶ cm/s | IC50 ([1]; read-out: pIC50 (converted)): 0.251 nM

O=C1Cc2cc(-c3c(-c4ccc(F)cc4)nn4c(N5CCC(F)CC5)nccc34)ccc2N1
hepatic extraction ratio at 1 h, 1 µM [12]: 0.6 | hepatic extraction ratio at 1 h, 1 µM [13]: 0.6 | Papp A→B at 1 h, 5 µM [15]: 1.2 ×10⁻⁶ cm/s | IC50 ([1]; read-out: pIC50 (converted)): 5.01 nM

Oc1ccc(-c2c(-c3ccc(F)cc3)nc3c(N4CCOCC4)nccn23)cc1
IC50 ([1]; read-out: pIC50 (converted)): 12.6 nM

Oc1ccc(-n2c(-c3ccc(F)cc3)nc3ccccc32)cc1
IC50 (GRIA1/CACNG8): 200 nM | IC50 (GRIA1/CACNG2 [7]): 1260 nM

O=C1CN(c2nccn3c(-c4ccc5c(c4)CC(=O)N5)c(-c4ccc(F)cc4)nc23)CCN1
IC50 ([1]; read-out: pIC50 (converted)): 0.501 nM

O=C1Cc2cc(-c3c(-c4ccc(F)cc4)nc4c(N5CCC(O)CC5)nccn34)ccc2N1
IC50 ([1]; read-out: pIC50 (converted)): 0.398 nM

Nc1ccc(-c2c(-c3ccc(F)cc3)nc3c(N4CCOCC4)nccn23)cc1
IC50 ([1]; read-out: pIC50 (converted)): 63.1 nM
